Experimental data reported in ChEMBL document CHEMBL1132447, “Structure-activity relationships and molecular modeling analysis of flavonoids binding to the benzodiazepine site of the rat brain GABA(A) receptor complex” (J Med Chem, 1999).

Columns and labels:
[1] = biological target: GABA-A receptor; anion channel (Rattus norvegicus) (UniProt O09028+P15431+P18506+P18508+P19969+P20236+P23574+P23576+P28471+P28473+P30191+P62813+P63079+P63138+Q91ZM7+Q9ES14); test: Ratio of Ki value without GABA and Ki value in the presence of GABA.; type: protein-complex assay
[2] = biological target: GABA-A receptor; anion channel; test: In vitro affinity against Benzodiazepine receptor binding to rat cortical membranes (using [3H]- flumazenil as radioligand).
Method in brief: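 Male Wistar rat (~200 g) cerebral cortex membranes, washed in Tris-citrate 50 mM pH 7.1, 2 mg original tissue/mL. Filtered, then scintillation counting. Duplicates.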

| SMILES | GABA ratio [1] | Ki [2] [nM] |
| --- | --- | --- |
| O=c1cc(-c2ccccc2)oc2ccc3ccccc3c12 [BETA-NAPHTHOFLAVONE] | 1.28 | 1480 |
| O=c1cc(-c2ccccc2)oc2cccc(O)c12 [5-HYDROXYFLAVONE] | 1.03 | 1900 |
| Cc1ccc2oc(-c3cccc([N+](=O)[O-])c3)cc(=O)c2c1[N+](=O)[O-] | 1.41 | 1.9 |
| Cc1cccc(-c2cc(=O)c3cc(C)ccc3o2)c1 | 1.63 | 29 |
| O=c1cc(-c2cccc([N+](=O)[O-])c2)oc2ccc(Br)cc12 | 1.4 |  |
| O=c1c(Br)c(-c2ccccc2)oc2ccccc12 |  | > 75000 |
| CCc1c(C(=O)OC)ncc2[nH]c3cc(OC)c(OC)cc3c12 | 0.57 | 7.6 |
| Cc1ccc2oc(-c3cccc([N+](=O)[O-])c3)cc(=O)c2c1 | 0.72 | 5.6 |
| Cc1ccc2sc(-c3ccccc3)cc(=O)c2c1 | 1.35 | 310 |
| O=c1cc(-c2ccccc2)oc2ccc(O)cc12 [6-HYDROXYFLAVONE] | 1.06 | 400 |
| Cc1ccc2oc(-c3ccccc3)cc(=O)c2c1 [6-METHYLFLAVONE] | 0.98 | 125 |
| O=c1cc(-c2ccc(O)cc2)oc2cc(O)cc(O)c12 [APIGENIN] | 1.03 | 770 |
| O=c1cc(-c2ccccc2)oc2ccc(Br)cc12 [6-BROMOFLAVONE] | 1.8 | 70 |
| Cc1ccc2oc(-c3ccccc3[N+](=O)[O-])cc(=O)c2c1 | 1.49 | 1000 |
| Cc1ccc2oc(-c3ccc([N+](=O)[O-])cc3)cc(=O)c2c1 |  | 7300 |
| O=c1cc(-c2cccc([N+](=O)[O-])c2)oc2ccc([N+](=O)[O-])cc12 | 1.3 |  |
| O=c1cc(-c2ccccc2)oc2ccccc12 [FLAVONE] | 1.05 | 4200 |
| Cc1ccc2sc(-c3cccc([N+](=O)[O-])c3)cc(=O)c2c1 | 1.51 | 33 |
| O=c1cc(-c2ccccc2)oc2cc(O)ccc12 [7-HYDROXYFLAVONE] | 1.14 | 4200 |
| O=c1cc(-c2ccc([N+](=O)[O-])cc2)oc2ccc([N+](=O)[O-])cc12 |  | 17000 |
| O=c1cc(-c2ccccc2)oc2cc(O)cc(O)c12 [CHRYSIN] | 0.9 | 920 |
| COc1ccc2oc(-c3ccccc3)cc(=O)c2c1 [6-METHOXYFLAVONE] | 1.51 | 570 |
